Assay outcomes: PubChem, Broad Institute
Env fusion inh: inhibitors of HIV-1 Env-driven cell-cell fusion, primary screen, HeLa-JRFL effector, CEM21 target cells, luciferase | inhibition, % at 12.3 µM | hit rate 1.1% among 360,000 | AID 651610, 2012;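 active = mean replicate inhibition score of at least 50 and every replicate individually at or above 50; inconclusive = only one of the two criteria met; inactive = mean below 50 and not all replicates reaching 50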
FGF22 binding: binders of human FGF22 protein, primary screen, FGF22 synaptogenesis inhibitor project, biophysical, thermal shift, single point. activity (Tm shift, normalised), % at 9.99 µM. recombinant FGF22 thermal shift, SYPRO orange fluorescence; percent of sucrose octasulfate shift, DMSO zero. AID 651658, 2012. hit rate 1.5% among 340,000. Fibroblast growth factor 22 (Homo sapiens), Q9HCT0;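 active = mean Tm shift, scaled 0 neutral to 100 positive control, at about 1.3% or above, every replicate too, limit read from the data; inconclusive = no clear call, values can overlap the other calls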
Target sequence (Q9HCT0 whole entry, looked up): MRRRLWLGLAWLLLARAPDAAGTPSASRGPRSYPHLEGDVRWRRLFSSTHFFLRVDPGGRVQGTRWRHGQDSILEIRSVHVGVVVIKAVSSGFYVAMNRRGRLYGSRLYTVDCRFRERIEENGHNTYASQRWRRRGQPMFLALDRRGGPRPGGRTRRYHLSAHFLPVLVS
PGC1a acetyl inh: inhibitors of PGC1a acetylation signal, primary screen, cell-based, U2OS, AlphaScreen, inhibitor mode | AlphaScreen anti-acetyl-lysine; with virally co-expressed GCN5 acetyltransferase | inhibition, % at 15.6 µM | hit rate 0.17% among 350,000;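 active = every replicate shows inhibition of at least 40%; inconclusive = mean inhibition at least 40% but some replicate below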
ERAP1 HTS inh: human ERAP1 aminopeptidase inhibitors, primary screen, biochemical, single point, plate reader; AID 652197, 2013; inhibition, % at 10.7 µM; Endoplasmic reticulum aminopeptidase 1 (Homo sapiens), Q9NZ08; recombinant ERAP1, Leu-AMC fluorescence, 60 min; hit rate 0.15% among 340,000;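 active = mean replicate inhibition of at least 30%, or all replicates individually reaching that 30% level; inactive = mean below 30% and not every replicate reaching it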
rRNA inh HTS: reduced GFP signal of wild-type E. coli, primary screen, bacterial rRNA inhibitor project, GFP/RFP fluorescence, OD600, single point | hit rate 1.6% among 350,000 | E. coli WT GFP vs humanized-ribosome RFP mutants, 24 h; stronger effect = lower value; DMSO median 0, no signal -100 | GFP signal change (wild-type ribosome), % (concentration not given with the values);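 active = significant combined selectivity score with lowered wild-type GFP, culture density cut under 30%, mutant RFP and density less affected; inactive = any of these conditions unmet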
Cneo AK release: Cryptococcus neoformans cell lysis inducers, primary screen, AK release luminescence, single concentration. C. neoformans lysis, adenylate kinase release luminescence, 4 h; normalised: neutral wells 0, clomiphene wells 100. lysis activity, % at 15 µM. hit rate 0.2% among 360,000;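 active = mean lysis activity across replicates of at least 80%, whatever share of replicates individually reach that level; inactive = mean lysis activity below 80%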
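Material – Cryptococcus neoformans yeast cells · Quantity – 5 × 10^6 yeast cells/mL · Buffer or medium – YPD medium · Compound – single dose · Timing – 4 h static compound exposure, 37 °C, read 1 h post-reagent · Signal – adenylate kinase release luminescence · Read-out basis – lysis from increased AK signal · Benchmarks – Clomiphene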
AID977621: growth inhibition of wild-type GFP E. coli, dose response, H69 mutant RFP, cherry-pick; shares compounds with rRNA inh HTS; E. coli wild-type GFP strain growth, fluorescence, 24 h; activity change, negative = inhibition at 50 µM; 1,900 tested, under 10 active; AID 977621, 2014;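 active = Wild-type ribosome reporter drop at least double the humanized mutant ribosome reporter drop, growth loss under a set limit; inconclusive = no clear call, values can overlap the other calls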;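 also: wild-type GFP and H69 mutant RFP strains grown together 50/50 in each well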
AID977628: E. coli growth inhibition, wild-type GFP versus h24 humanized RFP strain, dose response, h24 mutant RFP vs wild-type GFP, cherry-pick | shares compounds with rRNA inh HTS | E. coli WT GFP strain growth, fluorescence, 24 h | activity change, negative = inhibition at 50 µM | 1,900 tested, under 10 active;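 active = compound lowering the normal-ribosome reporter at least twice as much as the humanized-ribosome reporter, growth loss under a set limit; inconclusive = no clear call, values can overlap the other calls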;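 also: wild-type GFP and h24 humanized RFP strains co-cultured 1 to 1 per well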
Each line names hits and unclear results; the compound was inactive in the other large screens (follow-up assays come after a bar, where shown). Hits are enriched below; roughly 3.5% of the tested compounds scored in any of these assays.

c1coc(CSc2ncnc3c2oc2ccccc23)c1	rRNA inh HTS -22.9 (no result: ERAP1 HTS inh) | AID977621 inactive | AID977628 inactive
COc1ccc(-c2nc(N)ncc2-c2ccccc2)c(O)c1	none (no result: PGC1a acetyl inh, Cneo AK release)
O=S(=O)(NCC[C@H]1CC[C@H](NS(=O)(=O)c2ccccc2Cl)[C@@H](CO)O1)c1ccc(Cl)cc1	none
CCC(=O)Nc1ccc2c(c1)OC[C@@H](C)N(Cc1nccs1)C[C@H](C)[C@@H](OC)CN(C)C2=O	none
COc1ccc(-c2nn(-c3ccccc3)cc2/C=N/NS(=O)(=O)c2ccccc2)cc1	none (no result: Env fusion inh, FGF22 binding, ERAP1 HTS inh, rRNA inh HTS, Cneo AK release)
Cc1ccc(/C(O)=C2/C(=O)C(=O)N(CCN3CCOCC3)C2c2cccnc2)cc1 (stereo unspecified)	none (no result: FGF22 binding, PGC1a acetyl inh, ERAP1 HTS inh, rRNA inh HTS)
COc1ccc(C(CC(=O)c2ccc(O)cc2)S(=O)(=O)c2ccc(C)cc2)cc1 (stereo unspecified)	rRNA inh HTS -24 (no result: Env fusion inh) | AID977621 inactive | AID977628 inactive
COc1ccc(-c2nnc3sc(CN4C(=O)c5ccccc5C4=O)nn23)cc1	none (no result: Env fusion inh, FGF22 binding, PGC1a acetyl inh, ERAP1 HTS inh, rRNA inh HTS)
COC(=O)CN1C(=S)N(c2ccc(F)cc2)C(=O)C1CC(=O)Nc1ccc(OC)cc1 (stereo unspecified)	rRNA inh HTS -21.6 | AID977628 inactive
CN(CC(=O)Nc1ccc(S(N)(=O)=O)cc1)Cc1ccccc1F	none (no result: Cneo AK release)
CN(C(=O)COC(=O)CSc1ccc(C(N)=O)cc1[N+](=O)[O-])C1CCCCC1	rRNA inh HTS -16.2 (no result: Env fusion inh, PGC1a acetyl inh) | AID977621 inactive | AID977628 inactive
COc1ccc2sc(N3C(=O)CC(Cc4cccc(C)c4)C3=O)nc2c1 (stereo unspecified)	rRNA inh HTS -33 (no result: Env fusion inh) | AID977628 inconclusive
COc1ccc(-c2ncc(CN3CCN(CCC(C)C)C(CCO)C3)cn2)cc1 (stereo unspecified)	none (no result: Cneo AK release)
CS(=O)(=O)NCCSc1cc(C(F)(F)F)nc2ccccc12	rRNA inh HTS -19.6 (no result: PGC1a acetyl inh, Cneo AK release) | AID977628 inconclusive
CCN(C(=O)CSc1cc(C)c2ccc(OC)cc2n1)C1CCS(=O)(=O)C1 (stereo unspecified)	rRNA inh HTS -22.7 | AID977621 inactive | AID977628 inactive
CN(CC(=O)Nc1ccncc1)S(=O)(=O)c1ccc(Br)cc1	none (no result: FGF22 binding, ERAP1 HTS inh, rRNA inh HTS)
CC(=O)c1ccc2c(c1)C1C=CCC1C(c1ccncc1)N2 (stereo unspecified)	none (no result: Env fusion inh, FGF22 binding, ERAP1 HTS inh, rRNA inh HTS)
O=C(COC(=O)/C=C/c1cccc([N+](=O)[O-])c1)NCc1ccco1	none (no result: PGC1a acetyl inh, Cneo AK release)
Cc1cccc(NC(=O)NNC(=O)c2ccc(C)c([N+](=O)[O-])c2)c1	none
C[C@@H]1CCCCO[C@H](CN(C)C)[C@@H](C)CN([C@H](C)CO)C(=O)c2cc(NC(=O)Nc3cccc4ccccc34)ccc2O1	none | AID977621 inactive | AID977628 inconclusive
O=c1cc(-c2ccccc2Cl)oc2c(NS(=O)(=O)c3cc(Cl)cc(Cl)c3O)ccc(O)c12	none (no result: Env fusion inh, FGF22 binding, ERAP1 HTS inh, rRNA inh HTS)
OCCC1CN(C/C=C/c2ccco2)CCN1Cc1ccccc1 (stereo unspecified)	none
C[C@@H]1CN([C@@H](C)CO)C(=O)c2cc(C3=CCCC3)cnc2O[C@H]1CN(C)Cc1ccc(F)cc1	none
CN1C(=O)c2cccc3c(S(=O)(=O)NCCc4ccccc4)ccc1c23	rRNA inh HTS -23.2 | AID977621 inconclusive
O=C(Nc1ccccc1)Nc1ccc(S(=O)(=O)N2CCCCC2)cc1	none (no result: Env fusion inh, FGF22 binding, ERAP1 HTS inh, rRNA inh HTS)
CCC(C)(C)c1ccc(Oc2cccc(C(=O)O)c2)cc1	none (no result: PGC1a acetyl inh)
Clc1ccc(-c2noc(CN3CCOCC3)n2)cc1	none (no result: FGF22 binding, ERAP1 HTS inh)
CC(C)OC(=O)C[N+](C)(C)CCN1C(=O)C2C(c3ccccc3)C=CC(c3ccccc3)C2C1=O (stereo unspecified)	rRNA inh HTS -34.5 (no result: Cneo AK release) | AID977621 inactive | AID977628 inactive
Cc1onc(-c2ccccc2)c1C(=O)Nc1ccccc1N1CCOCC1	none (no result: FGF22 binding, ERAP1 HTS inh, rRNA inh HTS)
COc1ccc(NC(=O)Nc2ccc3c(c2)CC(=O)N([C@H](C)CO)C[C@@H](C)[C@H](CN(C)C(=O)NC2CCCCC2)O3)cc1	none
COC(=O)CC1COc2ccccc2N1C(=O)c1ccc(Br)cc1 (stereo unspecified)	rRNA inh HTS -24.8 | AID977621 inactive | AID977628 inactive
CCOC(=O)c1nc(S(C)(=O)=O)ncc1Cl	rRNA inh HTS -27 (no result: Env fusion inh) | AID977621 inactive | AID977628 inconclusive
O=C(Cc1cccnc1)N1CC(=O)N2[C@H](C1)[C@@H](c1ccc(C3=CCCCC3)cc1)[C@@H]2CO	rRNA inh HTS -17 (no result: Env fusion inh, Cneo AK release) | AID977628 inconclusive
C[C@@H]1CCCCO[C@@H](CN(C)C(=O)c2ccccc2)[C@H](C)CN([C@@H](C)CO)C(=O)c2cc(NC(=O)Cc3ccccc3)ccc2O1	rRNA inh HTS -25 | AID977628 inconclusive
O=C(Cc1cccs1)N=Nc1c(O)[nH]c2ccc(Br)cc12	none
O=S(=O)(Cc1ccccc1)N1CCCCN2[C@H](CO)[C@@H](c3ccc(-c4ccc(F)cc4)cc3)[C@H]2C1	none (no result: Env fusion inh)
CS(=O)(=O)c1ccc(Cl)c(NC(=O)CSc2nncn2-c2ccccc2)c1	rRNA inh HTS -22 (no result: FGF22 binding) | AID977621 inactive | AID977628 inactive
COc1ccc(CCNC(=O)Nc2nc(C(N)Cc3ccccc3)cs2)cc1OC (stereo unspecified)	none
N#C[C@@H]1[C@@H](c2ccccc2)[C@H](CO)N1C(=O)c1ccccc1F	none (no result: Env fusion inh)
CC(C)c1ccc(-c2nc3ccccc3s2)cc1	rRNA inh HTS -16 (no result: PGC1a acetyl inh, Cneo AK release) | AID977621 inactive | AID977628 inactive
CCOC(=O)C(C)Sc1nc(N2CCOCC2)c2c(c1C#N)CC(C)(C)OC2 (stereo unspecified)	rRNA inh HTS -28.6 | AID977621 inactive | AID977628 inactive
O=C(Nc1cccc(Cl)c1)N1C[C@H]2[C@@H](c3ccccc31)[C@H](CO)N2Cc1ccncc1	rRNA inh HTS -29.3 (no result: Env fusion inh) | AID977628 inconclusive
CCCC#C/C(CCC)=C1\c2ccccc2C(=O)N1c1ccccc1	rRNA inh HTS -16 (no result: PGC1a acetyl inh, Cneo AK release) | AID977621 inactive | AID977628 inconclusive
COCCNC(=O)c1cccc2c(-c3ccnn3C)coc12	none
CC(C)NC(=O)CSc1nc(N)c(NC(=O)c2ccccc2F)c(=O)[nH]1	none (no result: Cneo AK release)
